Measured values: ChEMBL document CHEMBL3227952, “Potential organ- or tumor-imaging agents. 18. Radioiodinated diamines and bisquaternaries” (J Med Chem, 1979)

Assays:
Conditions in all cases: in vivo
[1] = Drug uptake in Sprague-Dawley rat diaphragm at 6.3 uCi, iv after 2 hrs by liquid scintillation counting; format: ADME, organism-based
In short: (§1)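 Adult male Sprague-Dawley rats (200–420 g) got ¹⁴C-labelled bisquaternary (20.9 µCi/mg) in saline, 0.1 mL, by tail vein under ether anesthesia. Five rats per time point were exsanguinated under ether. Organs were excised, rinsed, blotted and weighed. Duplicate samples underwent liquid scintillation counting, with quench corrected by the external standard-channels ratio. Results are % administered dose/g, mean ± SEM.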

Heart [2] = experiment: Drug uptake in Sprague-Dawley rat heart at 6.3 uCi, iv after 2 hrs by liquid scintillation counting; format: ADME, organism-based; in short: as §1
[3] = Drug uptake in Sprague-Dawley rat meninges at 6.3 uCi, iv after 2 hrs by liquid scintillation counting; format: ADME, organism-based; in short: as §1
Lung [4] = experiment: Drug uptake in Sprague-Dawley rat lung at 6.3 uCi, iv after 2 hrs by liquid scintillation counting; format: ADME, organism-based; in short: as §1
[5] = Drug uptake in Sprague-Dawley rat meninges at 6.3 uCi, iv after 0.5 hrs by liquid scintillation counting; format: ADME, organism-based; in short: as §1
Adrenal [6] = experiment: Drug uptake in Sprague-Dawley rat adrenal at 6.3 uCi, iv after 0.5 hrs by liquid scintillation counting; format: ADME, organism-based, Adrenal gland; in short: as §1
Spleen [7] = experiment: Drug uptake in Sprague-Dawley rat spleen at 6.3 uCi, iv after 2 hrs by liquid scintillation counting; format: ADME, organism-based
In short: (§2)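 [¹⁴C]Hexamethonium diiodide in saline (15 mg/5.0 mL), 20.9 μCi/mg, 0.1 mL injected into the tail vein of ether-anesthetized adult male Sprague-Dawley rats (200–420 g). At 0.5 or 2 h rats were exsanguinated under ether and organs excised, rinsed, blotted and weighed. Duplicate samples were counted by liquid scintillation, with quench corrected by external standard-channels ratio. Results are % administered dose/g, mean ± SEM, five rats.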

[8] = Drug uptake in Sprague-Dawley rat intervertebral disk at 6.3 uCi, iv after 2 hrs by liquid scintillation counting; format: ADME, organism-based; in short: as §1
Lung [9] = experiment: Drug uptake in Sprague-Dawley rat lung at 6.3 uCi, iv after 0.5 hrs by liquid scintillation counting; format: ADME, organism-based; in short: as §1
Thyroid gland [10] = experiment: Drug uptake in Sprague-Dawley rat thyroid at 6.3 uCi, iv after 0.5 hrs by liquid scintillation counting; format: ADME, organism-based; in short: as §2
[11] = Drug uptake in Sprague-Dawley rat trachea at 6.3 uCi, iv after 0.5 hrs by liquid scintillation counting; format: ADME, organism-based; in short: as §2
Blood [12] = experiment: Drug uptake in Sprague-Dawley rat blood at 6.3 uCi, iv after 0.5 hrs by liquid scintillation counting; format: ADME, organism-based; in short: as §1
Testes [13] = experiment: Drug uptake in Sprague-Dawley rat testes at 6.3 uCi, iv after 0.5 hrs by liquid scintillation counting; format: ADME, organism-based, Testis; in short: as §2
Liver [14] = experiment: Drug uptake in Sprague-Dawley rat liver at 6.3 uCi, iv after 0.5 hrs by liquid scintillation counting; format: ADME, organism-based; in short: as §1
Liver [15] = experiment: Drug uptake in Sprague-Dawley rat liver at 6.3 uCi, iv after 2 hrs by liquid scintillation counting; format: ADME, organism-based; in short: as §1
[16] = Drug uptake in Sprague-Dawley rat diaphragm at 6.3 uCi, iv after 0.5 hrs by liquid scintillation counting; format: ADME, organism-based; in short: as §1
[17] = Drug uptake in Sprague-Dawley rat trachea at 6.3 uCi, iv after 2 hrs by liquid scintillation counting; format: ADME, organism-based; in short: as §2
Spleen [18] = experiment: Drug uptake in Sprague-Dawley rat spleen at 6.3 uCi, iv after 0.5 hrs by liquid scintillation counting; format: ADME, organism-based; in short: as §2
Testes [19] = experiment: Drug uptake in Sprague-Dawley rat testes at 6.3 uCi, iv after 2 hrs by liquid scintillation counting; format: ADME, organism-based, Testis; in short: as §2
Heart [20] = experiment: Drug uptake in Sprague-Dawley rat heart at 6.3 uCi, iv after 0.5 hrs by liquid scintillation counting; format: ADME, organism-based; in short: as §1
Blood [21] = experiment: Drug uptake in Sprague-Dawley rat blood at 6.3 uCi, iv after 2 hrs by liquid scintillation counting; format: ADME, organism-based; in short: as §1
Pancreas [22] = experiment: Drug uptake in Sprague-Dawley rat pancreas at 6.3 uCi, iv after 2 hrs by liquid scintillation counting; format: ADME, organism-based; in short: as §1
Brain [23] = experiment: Drug uptake in Sprague-Dawley rat brain at 6.3 uCi, iv after 0.5 hrs by liquid scintillation counting; format: ADME, organism-based; in short: as §1
Pancreas [24] = experiment: Drug uptake in Sprague-Dawley rat pancreas at 6.3 uCi, iv after 0.5 hrs by liquid scintillation counting; format: ADME, organism-based; in short: as §1
Kidney [25] = experiment: Drug uptake in Sprague-Dawley rat kidney at 6.3 uCi, iv after 2 hrs by liquid scintillation counting; format: ADME, organism-based; in short: as §1
Thyroid gland [26] = experiment: Drug uptake in Sprague-Dawley rat thyroid at 6.3 uCi, iv after 2 hrs by liquid scintillation counting; format: ADME, organism-based; in short: as §2
Adrenal [27] = experiment: Drug uptake in Sprague-Dawley rat adrenal at 6.3 uCi, iv after 2 hrs by liquid scintillation counting; format: ADME, organism-based, Adrenal gland; in short: as §1
Kidney [28] = experiment: Drug uptake in Sprague-Dawley rat kidney at 6.3 uCi, iv after 0.5 hrs by liquid scintillation counting; format: ADME, organism-based; in short: as §1
[29] = Drug uptake in Sprague-Dawley rat intervertebral disk at 6.3 uCi, iv after 0.5 hrs by liquid scintillation counting; format: ADME, organism-based; in short: as §1
Brain [30] = experiment: Drug uptake in Sprague-Dawley rat brain at 6.3 uCi, iv after 2 hrs by liquid scintillation counting; format: ADME, organism-based; in short: as §1

Compound: C[N+](C)([14CH3])CCCCCC[N+](C)(C)[14CH3].[I-].[I-]
- Drug uptake [1]: 0.014 % ID/g
- Drug uptake (Heart [2]): 0.018 % ID/g
- Drug uptake [3]: 0.413 % ID/g
- Drug uptake (Lung [4]): 0.137 % ID/g
- Drug uptake [5]: 0.301 % ID/g
- Drug uptake (Adrenal [6]): 0.104 % ID/g
- Drug uptake (Spleen [7]): 0.051 % ID/g
- Drug uptake [8]: 0.144 % ID/g
- Drug uptake (Lung [9]): 0.377 % ID/g
- Drug uptake (Thyroid gland [10]): 0.206 % ID/g
- Drug uptake [11]: 1.35 % ID/g
- Drug uptake (Blood [12]): 0.31 % ID/g
- Drug uptake (Testes [13]): 0.097 % ID/g
- Drug uptake (Liver [14]): 0.112 % ID/g
- Drug uptake (Liver [15]): 0.049 % ID/g
- Drug uptake [16]: 0.094 % ID/g
- Drug uptake [17]: 0.127 % ID/g
- Drug uptake (Spleen [18]): 0.123 % ID/g
- Drug uptake (Testes [19]): 0.022 % ID/g
- Drug uptake (Heart [20]): 0.145 % ID/g
- Drug uptake (Blood [21]): 0.02 % ID/g
- Drug uptake (Pancreas [22]): 0.016 % ID/g
- Drug uptake (Brain [23]): 0.018 % ID/g
- Drug uptake (Pancreas [24]): 0.079 % ID/g
- Drug uptake (Kidney [25]): 1.384 % ID/g
- Drug uptake (Thyroid gland [26]): 0.047 % ID/g
- Drug uptake (Adrenal [27]): 0.043 % ID/g
- Drug uptake (Kidney [28]): 2.616 % ID/g
- Drug uptake [29]: 1.094 % ID/g
- Drug uptake (Brain [30]): 0.018 % ID/g
